Common to all, as to assay type: functional
Assay [1] relates to Hs-578T. The experiment in a line: Growth inhibition of human Hs578T cells after 48 hrs by Sulforhodamine B assay. In a few lines:
(§1)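 Five-concentration SRB assay using 10-fold or ½-log serial dilutions from a DMSO stock. Exposure is 48 h at 37 °C in 5% CO2 after 24 h preincubation. TCA fixation is followed by SRB staining and a reading at 515 nm. Percentage growth is computed from time-zero, control and treated absorbances. GI50 is the concentration where [(Ti−Tz)/(C−Tz)]×100 = 50, read from the plot against log concentration.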

For the next assay, the system named is OVCAR-8. The assay is described as follows: Growth inhibition of human OVCAR8 cells after 48 hrs by Sulforhodamine B assay. The following applies: OVCAR-8, 48 h. In a few lines: (§2)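 Cells were preincubated 24 h at 37 °C, 5% CO2, and a time-zero plate was TCA-fixed. Five concentrations were made by serial dilution from a DMSO stock (400-fold the top concentration) and incubated 48 h. Adherent cells were fixed with 10% final TCA and suspension cells with 16%. Plates were stained with 0.4% SRB and read at 515 nm. GI50 is the concentration giving 50% reduction in net protein increase versus control.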
(In SRB staining, fixed cells bind dye roughly in proportion to their protein.)

A further assay has as its system SK-MEL-2. The assay is described as follows: Growth inhibition of human SK-MEL-2 cells after 48 hrs by Sulforhodamine B assay. As to conditions: SK-MEL-2, 48 h. In a few lines:
as §2

For the next assay, the system named is CCRF-CEM. The assay is described as follows: Growth inhibition of human CCRF-CEM cells after 48 hrs by Sulforhodamine B assay. In a few lines:
as §1

The subject of assay [2] is SK-MEL-28. The assay is described as follows: Growth inhibition of human SK-MEL-28 cells after 48 hrs by Sulforhodamine B assay. The following applies: SK-MEL-28, 48 h. In a few lines:
as §2

The subject of a further assay is CAKI-1. The assay is described as follows: Growth inhibition of human CAKI-1 cells after 48 hrs by Sulforhodamine B assay. The following applies: CAKI-1, 48 h. In a few lines: as §1
The next assay has as its system OVCAR-3. The assay is described as follows: Growth inhibition of human OVCAR3 cells after 48 hrs by Sulforhodamine B assay. The following applies: OVCAR-3, 48 h. In a few lines: as §2
In a further assay the test system is KM12. The assay is described as follows: Growth inhibition of human KM12 cells after 48 hrs by Sulforhodamine B assay. As to conditions: KM12, 48 h. In a few lines: as §1
Assay [3] has as its system COLO 205. The experiment in a line: Growth inhibition of human COLO205 cells after 48 hrs by Sulforhodamine B assay. The following applies: COLO 205, 48 h. In a few lines: as §1
A further assay relates to TK-10. The assay is described as follows: Growth inhibition of human TK10 cells after 48 hrs by Sulforhodamine B assay. The following applies: TK-10, 48 h. In a few lines: (§3)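 Five-concentration stage in the […]-cell-line panel, using 10-fold or ½-log serial dilutions made from a DMSO stock (400-fold). Cells were preincubated 24 h at 37 °C, then drug-exposed 48 h. A time-zero plate was fixed with TCA at dosing, adherent cells were fixed with cold TCA (10% final), and protein was stained with SRB, absorbance 515 nm. GI50 was where [(Ti−Tz)/(C−Tz)]×100 = 50, from the percent growth vs log concentration plot, expressed as log10 GI50.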

Another assay has as its system OVCAR-5. The assay is described as follows: Growth inhibition of human OVCAR5 cells after 48 hrs by Sulforhodamine B assay. The following applies: OVCAR-5, 48 h. In a few lines:
as §2

A further assay deals with NCI-H23. The experiment in a line: Growth inhibition of human NCI-H23 cells after 48 hrs by Sulforhodamine B assay. As to conditions: NCI-H23, 48 h. In a few lines: as §2
The test system of assay [4] is HT-29. The experiment in a line: Growth inhibition of human HT-29 cells after 48 hrs by Sulforhodamine B assay. The following applies: HT-29, 48 h. In a few lines: as §1
The next assay relates to HOP-62. The assay is described as follows: Growth inhibition of human HOP62 cells after 48 hrs by Sulforhodamine B assay. The following applies: HOP-62, 48 h. In a few lines: as §1
The next assay deals with NCI-H460. The assay is described as follows: Growth inhibition of human NCI-H460 cells after 48 hrs by Sulforhodamine B assay. As to conditions: NCI-H460, 48 h. In a few lines: as §2
Assay [5] concerns UO-31. The assay is described as follows: Growth inhibition of human UO31 cells after 48 hrs by Sulforhodamine B assay. As to conditions: UO-31, 48 h. In a few lines: as §3
For the next assay, the system named is MDA-MB-468. The experiment in a line: Growth inhibition of human MDA-MB-468 cells after 48 hrs by Sulforhodamine B assay. As to conditions: MDA-MB-468, 48 h. In a few lines: as §2
For the next assay, the system named is MDA-MB-231. The experiment in a line: Growth inhibition of human MDA-MB-231 cells after 48 hrs by Sulforhodamine B assay. The following applies: MDA-MB-231, 48 h. In a few lines:
as §1

In the next assay the test system is HOP-92. The assay is described as follows: Growth inhibition of human HOP92 cells after 48 hrs by Sulforhodamine B assay. As to conditions: HOP-92, 48 h. In a few lines: as §1
For a further assay, the system named is T47D. The assay is described as follows: Growth inhibition of human T47D cells at 10^-5 M after 48 hrs by Sulforhodamine B assay relative to control. As to conditions: read-out: GI. In a few lines:
(§4)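 Single-dose stage: compound tested at 10⁻⁵ M in the 49-cell-line panel. Cells grew 24 h at 37 °C, 5% CO₂ before drug addition. Drug stock was in DMSO at 400-fold, diluted in medium with gentamicin. After 48 h exposure, adherent cells were fixed with cold TCA (10% final) and stained with 0.4% SRB in 1% acetic acid. Dye was solubilized in 10 mM Tris, read at 515 nm. Growth percentage was taken relative to untreated control and time-zero plates.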

The test system of assay [6] is UO-31. The experiment in a line: Growth inhibition of human UO31 cells at 10^-5 M after 48 hrs by Sulforhodamine B assay relative to control. As to conditions: UO-31, 48 h, read-out: GI. In a few lines: as §4
The next assay concerns HCT-116. The experiment in a line: Growth inhibition of human HCT116 cells at 10^-5 M after 48 hrs by Sulforhodamine B assay relative to control. The following applies: HCT-116, 48 h, read-out: GI. In a few lines:
(§5)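 Single-dose screen at 10⁻⁵ M. Cells are preincubated 24 h at 37 °C in 5% CO2, then exposed to the compound, diluted from a DMSO stock into medium with gentamicin, for 48 h. Adherent cells are fixed with cold TCA (final 10%) and suspension cells with TCA (final 16%). Cells are stained with 0.4% SRB in 1% acetic acid and bound dye is read at 515 nm. Percent growth inhibition is taken against control wells and time-zero plates.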

The subject of assay [7] is COLO 205. The assay is described as follows: Growth inhibition of human COLO205 cells at 10^-5 M after 48 hrs by Sulforhodamine B assay relative to control. As to conditions: COLO 205, 48 h, read-out: GI. In a few lines:
as §5

Assay [8] relates to HT-29. The experiment in a line: Growth inhibition of human HT-29 cells at 10^-5 M after 48 hrs by Sulforhodamine B assay relative to control. The following applies: HT-29, 48 h, read-out: GI. In a few lines:
as §5

The test system of the next assay is SF-539. The experiment in a line: Growth inhibition of human SF539 cells at 10^-5 M after 48 hrs by Sulforhodamine B assay relative to control. As to conditions: SF-539, 48 h, read-out: GI. In a few lines:
(§6)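 Single-dose primary screen at 10⁻⁵ M across 49 lines. Cells were plated 24 h beforehand, with a TCA-fixed time-zero plate, then exposed 48 h at 37 °C, 5% CO2. Cells were fixed with cold TCA, stained with SRB and read at 515 nm. Percent growth was calculated against time-zero and untreated-control absorbances.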

In assay [9] the test system is Hs-578T. The experiment in a line: Growth inhibition of human Hs578T cells at 10^-5 M after 48 hrs by Sulforhodamine B assay relative to control. As to conditions: read-out: GI. In a few lines: as §5
The next assay has as its system ACHN. The assay is described as follows: Growth inhibition of human ACHN cells at 10^-5 M after 48 hrs by Sulforhodamine B assay relative to control. As to conditions: read-out: GI. In a few lines:
as §5

For assay [10], the system named is SK-MEL-28. The assay is described as follows: Growth inhibition of human SK-MEL-28 cells at 10^-5 M after 48 hrs by Sulforhodamine B assay relative to control. As to conditions: SK-MEL-28, 48 h, read-out: GI. In a few lines:
as §6

For another assay, the system named is K562. The experiment in a line: Growth inhibition of human K562 cells at 10^-5 M after 48 hrs by Sulforhodamine B assay relative to control. The following applies: K562, 48 h, read-out: GI. In a few lines:
as §5

As for `O=c1[nH]c(-c2ccncc2)nc2sc3c(c12)CCCCCC3`, the concentration for 50% growth inhibition (GI50) is above 100 µM with Hs-578T [1]; above 100 µM in the assay with OVCAR-8; above 100 µM in the assay with SK-MEL-2; above 100 µM in the assay with CCRF-CEM; above 100 µM in the assay on SK-MEL-28 [2]; above 100000 nM in the assay on CAKI-1. For the same compound, the 50% growth inhibitory concentration (GI50) in the assay with OVCAR-3, with KM12, in the assay with COLO 205 [3], with TK-10, in the assay with OVCAR-5 and with NCI-H23 was above 100 µM throughout. Further, the GI50 with HT-29 [4] is above 100 µM; in the assay with HOP-62, above 100 µM; with NCI-H460 it was above 100 µM; in the assay on UO-31 [5], above 100000 nM; with MDA-MB-468 it was above 100 µM; in the assay on MDA-MB-231, above 100 µM. The concentration for 50% growth inhibition (GI50) in the assay with HOP-92 is above 100000 nM.

`c1ccc(-c2nc(N3CCOCC3)c3c4c(sc3n2)CCCCCC4)nc1`: the GI50 in the assay on Hs-578T [1] was 3.39 µM; with OVCAR-8 it was 5.13 µM; with SK-MEL-2, 7.94 µM; with CCRF-CEM it was 3.55 µM; with SK-MEL-28 [2], 11 µM; with CAKI-1, 2290 nM. For the same compound, the GI50 is 4.57 µM in the assay on OVCAR-3; 4.27 µM with KM12; 9.33 µM in the assay on COLO 205 [3]; 9.33 µM in the assay with TK-10; 10.2 µM in the assay on OVCAR-5; 6.03 µM with NCI-H23. For the same compound, the GI50 with HT-29 [4] is 6.03 µM; in the assay with HOP-62, 9.55 µM; in the assay with NCI-H460, 5.89 µM; with UO-31 [5], 1170 nM; with MDA-MB-468, 4.17 µM; in the assay with MDA-MB-231, 7.41 µM. It took 617 nM to inhibit growth with HOP-92 by half (GI50).

With `c1cc(-c2nc(N3CCOCC3)c3c4c(sc3n2)CCCCCC4)ccn1`, the inhibition of growth at 10 µM was 19.2% in the assay on T47D; 38.7% in the assay on UO-31 [6]; 23.2% with HCT-116; -0.84% in the assay on COLO 205 [7]; 17.6% in the assay on HT-29 [8]; 15.8% with SF-539. Moreover, the inhibition of growth at 10 µM is -13.3% in the assay with Hs-578T [9], 17.1% in the assay with ACHN, -7.03% in the assay with SK-MEL-28 [10] and 29.3% with K562.

As to `NNc1nc(-c2ccncc2)nc2sc3c(c12)CCCCCC3`, the inhibition of growth at 10 µM is 0.16% in the assay with T47D; 20.4% in the assay on UO-31 [6]; 4.13% with HCT-116; 2.31% with COLO 205 [7]; 13.2% in the assay with HT-29 [8]; -14.8% in the assay with SF-539. In addition, the inhibition of growth at 10 µM in the assay with Hs-578T [9] was -13.7%; in the assay on ACHN it was 8.69%; in the assay on SK-MEL-28 [10], 4.94%; in the assay on K562, 24.7%.

For the compound `CN1CCN(c2nc(-c3ccccn3)nc3sc4c(c23)CCCCCC4)CC1`, the inhibition of growth at 10 µM with T47D was 24.9%; with UO-31 [6], 32.8%; in the assay with HCT-116, 14.1%; with COLO 205 [7] it was 0.37%; with HT-29 [8], 5.9%; in the assay on SF-539, 37.4%. For the same compound, the inhibition of growth at 10 µM in the assay with Hs-578T [9] is 6.23%; in the assay with ACHN it was 4.94%; in the assay with SK-MEL-28 [10], -5.08%; in the assay with K562, 20%.

Usually GI50 stands for the concentration at which growth is held to half of that of the control. Read a low GI50 as more potent growth inhibition.

(Values after ChEMBL document CHEMBL2375304, “Synthesis and anticancer activity of novel 2-pyridyl hexahyrocyclooctathieno[2,3-d]pyrimidine derivatives” (2013).)
